Test results: PubChem BioAssay AID504354 (Broad Institute, 2011)
A number with no mark means an inactive call.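 How the source made its calls: active means curve reaches 10% of the strong reference activator's caspase signal at or below the top valid tested dose; inactive means signal moves in the opposite direction, or the rest.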

Experiment: caspase activation in unprimed MEWO cells, dose response, counter-screen for A1 inhibitor project, cell-based, luminescence, dry powder, set 2 (AID 504354)
Details: caspase-Glo luminescence, 3 h, at 16 µM, stronger effect = higher value
Method in brief: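 Material – unprimed MEWO cell line expressing A1 · Quantity – 2500 cells per well · Medium – RPMI-1640 growth medium with 10% FBS · Doses – compound delivered into wells by pin transfer · Times – 3 h 37 °C compound exposure, 1 h room-temperature reagent incubation · Measured by – CaspaseGlo luminescence · Evaluation – caspase activity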

`C/C1=C/C(=O)O[C@@H]2C[C@@H](CC[C@H](C)/C=C\CC1)O[C@@](O)(C1CSC(=O)N1)C2` (stereo partly specified) gave a caspase activation of 2.23%.
